Columns and labels:
[1] = target: T1, Peroxisome proliferator-activated receptor alpha (Homo sapiens, UniProt Q07869); test: Binding affinity to PPARalpha in human MIO-M1 cells assessed as increase in thermal stability preincubated for 3 hrs followed by exposure to 45.5 degree C for 10 mins by CETSA; type: cell-based
T1 sequence (Q07869 whole entry): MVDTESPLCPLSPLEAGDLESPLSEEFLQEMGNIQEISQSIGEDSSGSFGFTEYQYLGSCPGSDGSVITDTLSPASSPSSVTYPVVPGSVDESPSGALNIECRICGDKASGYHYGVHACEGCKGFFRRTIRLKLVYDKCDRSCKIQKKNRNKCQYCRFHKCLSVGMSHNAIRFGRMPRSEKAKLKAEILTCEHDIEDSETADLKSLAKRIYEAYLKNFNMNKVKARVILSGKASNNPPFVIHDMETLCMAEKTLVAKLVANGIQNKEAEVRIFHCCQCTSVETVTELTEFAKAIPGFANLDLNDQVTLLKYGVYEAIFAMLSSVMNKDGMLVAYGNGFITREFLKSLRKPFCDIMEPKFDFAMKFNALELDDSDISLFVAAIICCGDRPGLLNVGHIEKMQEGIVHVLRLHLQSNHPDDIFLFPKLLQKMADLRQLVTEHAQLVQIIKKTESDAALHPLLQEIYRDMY
How it was run: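 Human retinal Müller glial MIO-M1 cells grown in DMEM with 10% FBS. They were then heated at Tagg(75) for 10 min. Lysis used cold PBS with 0.1% Triton X-100 and protease inhibitors, and unstable protein was removed by centrifugation. Soluble PPARα was quantified by anti-PPARα immunoblot, normalized to loading control, and EC50 fitted. Single experiment, duplicate.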

[2] = Stability in human pooled liver microsomes preincubated for 5 mins prior to addition of NADPH-regenerating system and measured up to 60 mins by HPLC-MS/MS analysis; type: ADME, Microsome; conditions: 1 h
How it was run: (§1)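 Compound pre-incubated 5 min at 37 °C with pooled liver microsomes in phosphate buffer, pH 7.4. NADPH-generating system then added; samples taken at 0, 15, 30, 45 and 60 min and quenched in acetonitrile/methanol. […] References: propranolol, imipramine, verapamil, terfenadine. Run in duplicate.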

[3] = target: hERG (KCNH2) (Homo sapiens, UniProt Q12809); test: Inhibition of human ERG stably expressed in CHOK1 cells assessed as tail current amplitude at 10 uM incubated for 5 mins measured after deploarization to +20 mV for 2s followed by 1s pulse to -40 mV with holding potential of -80 mV by Qpatch clamp assay relative to control; type: cell-based; conditions: CHO-K1 cells stably expressing human ERG
How it was run: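 Whole-cell automated patch clamp at room temperature on CHO-K1 cells stably carrying human hERG cDNA. Holding potential -80 mV; tail current evoked by 2 s step to +20 mV then 1 s to -40 mV.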

[4] = target: T2, Peroxisome proliferator-activated receptor alpha (Homo sapiens) (UniProt Q07869); test: Binding affinity to His tagged PPARalpha LBD (unknown origin) expressed in Escherichia coli Rosetta (DE3) assessed as change in entropy at 25 degree C by isothermal titration calorimetry
T2 sequence (whole entry): T1 sequence (Q07869 whole entry)

[5] = Stability in Sprague Dawley rat pooled liver microsomes preincubated for 5 mins prior to addition of NADPH-regenerating system and measured up to 60 mins by HPLC-MS/MS analysis; type: ADME, Microsome; conditions: 1 h; how it was run: as §1
[6] = target: T1, Peroxisome proliferator-activated receptor alpha
[7] = test system: Rattus norvegicus; test: Protection against STZ-induced diabetic retinopathy Brown Norway rat model assessed as reduction in vascular leakage by measuring retinal vascular permeability at 25 mg/kg, ip administered daily for 4 weeks starting at 2 weeks post STZ challenge measured per mg of total retinal protein by Evan blue dye based assay (reference value: 0.090 +/- 0.015 microg); type: functional
How it was run: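 Male Brown Norway rats aged 8 weeks (legend: 7–8 weeks) made diabetic with STZ 55 mg/kg i.p.; blood glucose >350 mg/dl at day 3. Starting 2 weeks after STZ, daily i.p. compound or same-volume vehicle for 4 weeks. Under ketamine/xylazine, Evans blue 30 mg/ml at 1 µl/g given i.v. via femoral vein and circulated 2 h. Perfusion with 1% paraformaldehyde in citrate buffer, pH 4.2, at 37°C. Retina extracted in formamide 18 h at 70°C, ultracentrifuged, A620 read. Dye amount from a standard curve, normalized to total protein. Groups compared by Student's t-test, mean ± SD.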

[8] = Toxicity in STZ-induced diabetic retinopathy Brown Norway rat model assessed as liver weight at 25 mg/kg, ip administered daily for 4 weeks starting at 2 weeks post STZ challenge relative to body weight (reference value: 4.36 +/- 0.37%); type: organism-based; conditions: in vivo
[9] = test system: 661W; test: Cytotoxicity against mouse 661W cells assessed as cell death at 200 uM incubated for overnight by colorimetric enzyme coupled LDH assay; type: cell-based
[10] = Half life in human pooled liver microsomes preincubated for 5 mins prior to addition of NADPH-regenerating system and measured up to 60 mins by HPLC-MS/MS analysis; type: ADME, Microsome; conditions: 1 h
[11] = target: T3, Peroxisome proliferator-activated receptor delta (Homo sapiens, UniProt Q03181); test: Agonist activity at human PPARdelta expressed in nonhuman mammalian cells assessed as increase in receptor transcriptional activity incubated for 22 to 24 hrs by luciferase reporter gene assay; type: cell-based
T3 sequence (Q03181 whole entry): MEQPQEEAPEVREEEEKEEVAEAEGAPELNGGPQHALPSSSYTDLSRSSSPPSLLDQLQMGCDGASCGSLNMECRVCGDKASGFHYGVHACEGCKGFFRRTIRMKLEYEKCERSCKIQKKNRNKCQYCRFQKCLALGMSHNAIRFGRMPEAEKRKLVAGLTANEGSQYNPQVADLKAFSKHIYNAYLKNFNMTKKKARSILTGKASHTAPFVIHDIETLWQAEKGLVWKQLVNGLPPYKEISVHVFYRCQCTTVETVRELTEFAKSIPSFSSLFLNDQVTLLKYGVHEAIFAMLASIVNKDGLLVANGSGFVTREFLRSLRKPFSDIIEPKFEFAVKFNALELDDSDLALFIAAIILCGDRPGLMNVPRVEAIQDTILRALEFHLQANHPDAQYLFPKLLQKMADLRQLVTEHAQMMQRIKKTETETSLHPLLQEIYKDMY

[12] = Toxicity in STZ-induced diabetic retinopathy Brown Norway rat model at 25 mg/kg, ip administered for 1 month starting at 2 weeks post STZ challenge; type: organism-based; conditions: in vivo, 336 h
[13] = Half life in Sprague Dawley rat pooled liver microsomes preincubated for 5 mins prior to addition of NADPH-regenerating system and measured up to 60 mins by HPLC-MS/MS analysis; type: ADME, Microsome; conditions: 1 h
[14] = target: Voltage-gated inwardly rectifying potassium channel KCNH2 (Homo sapiens, UniProt Q12809); test: Inhibition of human ERG stably expressed in CHOK1 cells assessed as tail current amplitude at 0.1 to 10 uM incubated for 5 mins measured after deploarization to +20 mV for 2s followed by 1s pulse to -40 mV with holding potential of -80 mV by Qpatch clamp assay; type: cell-based
How it was run: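 Whole-cell automated patch clamp at room temperature. CHO-K1 cells were detached with trypsin and held in serum-free medium. Intracellular solution was KCl/EGTA/MgATP/HEPES at pH 7.2; extracellular solution was NaCl/KCl/CaCl2/glucose/HEPES at pH 7.4, applied first for 5 min. Compound given at 0.1, 1 and 10 μM in rising order, 5 min each, on the same cell. Percent inhibition taken from tail current before and after compound. E-4031 reference. Run in duplicate.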

[15] = target: T4, Peroxisome proliferator-activated receptor gamma (Homo sapiens, UniProt P37231); test: Agonist activity at human PPARgamma expressed in nonhuman mammalian cells assessed as increase in receptor transcriptional activity incubated for 22 to 24 hrs by luciferase reporter gene assay; type: cell-based
T4 sequence (P37231 whole entry): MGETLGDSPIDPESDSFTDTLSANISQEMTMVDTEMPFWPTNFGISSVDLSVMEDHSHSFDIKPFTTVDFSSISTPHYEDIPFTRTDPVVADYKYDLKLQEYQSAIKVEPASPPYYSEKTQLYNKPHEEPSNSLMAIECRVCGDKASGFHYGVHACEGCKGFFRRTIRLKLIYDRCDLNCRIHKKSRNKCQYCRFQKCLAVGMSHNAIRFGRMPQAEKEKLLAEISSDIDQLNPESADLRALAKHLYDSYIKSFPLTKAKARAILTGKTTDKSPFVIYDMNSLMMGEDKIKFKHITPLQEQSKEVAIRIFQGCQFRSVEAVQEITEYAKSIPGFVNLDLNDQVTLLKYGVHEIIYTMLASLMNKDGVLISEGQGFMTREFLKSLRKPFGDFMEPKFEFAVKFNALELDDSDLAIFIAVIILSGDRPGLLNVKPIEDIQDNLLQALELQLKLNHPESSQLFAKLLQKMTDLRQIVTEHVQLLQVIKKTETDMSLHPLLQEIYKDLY
How it was run: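 Reporter cells (nonhuman mammalian, engineered PPAR receptor with luciferase linked to response promoter) pre-incubated 4–6 h at 37 °C, 5% CO2 in medium with 10% charcoal-stripped FBS. Medium replaced with compound-containing screening medium, 22–24 h at 37 °C, then luciferase detection reagent, luminescence read. Multi-point dose-response for EC50; mean ± SEM of at least two separate experiments in triplicate.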

Chain of hERG (KCNH2) (Q12809 whole entry): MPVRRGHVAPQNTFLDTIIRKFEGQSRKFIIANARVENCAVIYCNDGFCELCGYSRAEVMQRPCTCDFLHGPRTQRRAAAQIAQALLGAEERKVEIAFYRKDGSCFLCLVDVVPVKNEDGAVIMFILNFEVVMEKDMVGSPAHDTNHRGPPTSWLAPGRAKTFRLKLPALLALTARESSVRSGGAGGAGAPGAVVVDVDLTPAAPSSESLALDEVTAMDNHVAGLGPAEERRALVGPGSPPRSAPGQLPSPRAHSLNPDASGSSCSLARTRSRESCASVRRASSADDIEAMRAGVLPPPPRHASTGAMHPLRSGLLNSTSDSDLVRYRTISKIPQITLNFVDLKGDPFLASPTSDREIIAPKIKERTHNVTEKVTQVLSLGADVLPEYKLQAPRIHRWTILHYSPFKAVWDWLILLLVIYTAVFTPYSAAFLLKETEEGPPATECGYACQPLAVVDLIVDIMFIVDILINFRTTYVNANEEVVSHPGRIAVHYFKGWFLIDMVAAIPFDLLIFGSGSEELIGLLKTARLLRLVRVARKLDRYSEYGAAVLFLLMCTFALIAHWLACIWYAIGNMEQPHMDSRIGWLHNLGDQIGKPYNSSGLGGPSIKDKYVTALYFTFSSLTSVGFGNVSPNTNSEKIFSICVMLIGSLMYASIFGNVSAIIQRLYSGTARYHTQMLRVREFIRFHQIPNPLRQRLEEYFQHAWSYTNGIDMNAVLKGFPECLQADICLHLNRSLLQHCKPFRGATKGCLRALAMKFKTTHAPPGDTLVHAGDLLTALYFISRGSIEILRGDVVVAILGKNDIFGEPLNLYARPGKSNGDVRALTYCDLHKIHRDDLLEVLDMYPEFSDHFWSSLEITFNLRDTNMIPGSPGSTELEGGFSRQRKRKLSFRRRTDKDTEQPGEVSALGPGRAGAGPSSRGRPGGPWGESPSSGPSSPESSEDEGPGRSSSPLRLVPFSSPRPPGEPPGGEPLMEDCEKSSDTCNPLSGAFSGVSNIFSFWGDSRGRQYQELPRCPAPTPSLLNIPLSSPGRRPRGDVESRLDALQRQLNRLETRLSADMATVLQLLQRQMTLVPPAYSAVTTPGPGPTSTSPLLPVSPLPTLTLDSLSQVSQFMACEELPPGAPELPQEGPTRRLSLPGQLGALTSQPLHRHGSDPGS
Chain of Voltage-gated inwardly rectifying potassium channel KCNH2 (Q12809 whole entry): as above

| Compound | EC50 [1] [nM] | Stability [2] | inhibition at 5 min, 10 µM [3] [%] | -TdeltaS [4] [kcal/mol] | Stability [5] | EC50 [6] [nM] | Activity [7] [µg] | Activity [8] [%] | Activity [9] | t1/2 [10] [h] | EC50 [11] [nM] | Activity [12] | t1/2 [13] [h] | inhibition (INH) [14] | EC50 [15] [nM] |
| --- | --- | --- | --- | --- | --- | --- | --- | --- | --- | --- | --- | --- | --- | --- | --- |
| Cc1cc(CNc2cccc(C(=O)O)c2)ccc1OCc1ccc(F)cc1 | 93 | Stable | 10 | -1.65 | Stable | 37 |  |  |  |  |  |  |  |  |  |
| COc1ccc(COc2ccc(CNc3cccc(C(=O)O)c3)cc2)cc1 | 300 |  | 10 | 5.71 |  | 4430 | 0.062 | 4.68 | Non-Toxic | > 1 | > 100000 | Non-Toxic | > 1 | Not Active | > 100000 |

Source: ChEMBL document CHEMBL4342468, “Evolution of a 4-Benzyloxy-benzylamino Chemotype to Provide Efficacious, Potent, and Isoform Selective PPARα Agonists as Leads for Retinal Disorders” (J Med Chem, 2020)
